Data: ChEMBL document CHEMBL5661979, “Pharmacological inhibition of BMK1 suppresses tumor growth through promyelocytic leukemia protein” (Cancer Cell, 2010)

Columns and labels:
Type in all cases: subcellular
[1] = molecular target: IKK epsilon/TBK1 (Homo sapiens) (UniProt Q14164+Q9UHD2); experiment: Inhibition of IKKE/TBK1 in human HeLa cells lysate at 2 uM pre incubated for 15 mins followed by ADP acyl phosphate probe addition and measured after 10 mins by LC-MS/MS analysis relative to control; details: time 25.0 min
[2] = molecular target: T1, Phosphatidylinositol 5-phosphate 4-kinase type-2 gamma (Homo sapiens) (UniProt Q8TBX8); experiment: Inhibition of PIP5K2C LIP2 site in human HeLa cells lysate at 50 uM pre incubated for 15 mins followed by ATP acyl phosphate probe addition and measured after 10 mins by LC-MS/MS analysis relative to control; details: time 25.0 min
T1 sequence (whole entry): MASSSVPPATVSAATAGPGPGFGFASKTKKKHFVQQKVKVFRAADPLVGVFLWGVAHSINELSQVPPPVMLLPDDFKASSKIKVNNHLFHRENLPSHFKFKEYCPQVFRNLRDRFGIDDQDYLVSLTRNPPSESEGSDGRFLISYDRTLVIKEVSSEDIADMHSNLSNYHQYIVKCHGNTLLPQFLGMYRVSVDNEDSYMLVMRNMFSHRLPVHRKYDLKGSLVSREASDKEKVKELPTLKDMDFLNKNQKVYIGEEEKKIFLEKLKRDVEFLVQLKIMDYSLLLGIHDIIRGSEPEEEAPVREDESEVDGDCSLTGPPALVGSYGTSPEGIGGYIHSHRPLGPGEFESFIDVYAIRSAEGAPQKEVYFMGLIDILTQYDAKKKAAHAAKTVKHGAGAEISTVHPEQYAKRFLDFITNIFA

[3] = molecular target: Microtubule-associated serine/threonine-protein kinase 3 (Homo sapiens, UniProt O60307); experiment: Inhibition of MAST3 in human HeLa cells lysate pre incubated for 15 mins followed by ATP acyl phosphate probe addition and measured after 10 mins by LC-MS/MS analysis
Microtubule-associated serine/threonine-protein kinase 3, sequence (O60307 whole entry): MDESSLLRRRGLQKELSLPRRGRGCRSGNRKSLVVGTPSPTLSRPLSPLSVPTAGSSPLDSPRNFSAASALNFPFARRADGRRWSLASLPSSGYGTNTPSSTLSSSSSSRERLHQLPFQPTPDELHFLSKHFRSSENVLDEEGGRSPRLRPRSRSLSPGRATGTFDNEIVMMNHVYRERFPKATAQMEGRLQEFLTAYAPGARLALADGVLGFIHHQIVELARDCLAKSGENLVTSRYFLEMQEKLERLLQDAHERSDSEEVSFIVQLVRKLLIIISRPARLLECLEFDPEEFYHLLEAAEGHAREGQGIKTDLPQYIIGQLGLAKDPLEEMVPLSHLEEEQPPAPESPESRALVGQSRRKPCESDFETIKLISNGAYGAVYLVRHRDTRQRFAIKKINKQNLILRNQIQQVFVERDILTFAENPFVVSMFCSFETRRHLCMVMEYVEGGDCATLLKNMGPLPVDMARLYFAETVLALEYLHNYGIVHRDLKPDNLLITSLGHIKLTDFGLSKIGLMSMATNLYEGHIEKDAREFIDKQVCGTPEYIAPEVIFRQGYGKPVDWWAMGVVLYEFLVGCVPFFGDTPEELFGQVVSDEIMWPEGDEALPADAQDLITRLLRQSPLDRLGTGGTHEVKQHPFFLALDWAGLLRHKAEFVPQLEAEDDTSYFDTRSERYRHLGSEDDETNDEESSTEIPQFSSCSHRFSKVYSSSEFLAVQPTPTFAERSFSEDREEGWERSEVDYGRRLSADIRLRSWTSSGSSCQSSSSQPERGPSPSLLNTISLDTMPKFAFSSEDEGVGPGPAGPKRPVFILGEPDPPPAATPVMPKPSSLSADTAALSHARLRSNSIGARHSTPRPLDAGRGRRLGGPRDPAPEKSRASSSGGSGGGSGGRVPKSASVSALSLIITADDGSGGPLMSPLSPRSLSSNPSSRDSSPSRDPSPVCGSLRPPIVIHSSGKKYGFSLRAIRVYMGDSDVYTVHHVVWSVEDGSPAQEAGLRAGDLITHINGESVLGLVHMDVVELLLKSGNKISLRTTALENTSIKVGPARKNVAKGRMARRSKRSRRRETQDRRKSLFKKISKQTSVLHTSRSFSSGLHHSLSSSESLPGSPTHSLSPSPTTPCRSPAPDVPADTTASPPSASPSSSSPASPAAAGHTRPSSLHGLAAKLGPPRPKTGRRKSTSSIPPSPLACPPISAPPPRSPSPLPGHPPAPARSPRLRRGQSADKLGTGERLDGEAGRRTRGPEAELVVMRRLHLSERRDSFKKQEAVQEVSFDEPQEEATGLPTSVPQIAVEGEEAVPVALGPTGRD

[4] = molecular target: eIF-2-alpha kinase GCN2 (Homo sapiens, UniProt Q9P2K8); experiment: Inhibition of GCN2 in human HeLa cells lysate at 2 uM pre incubated for 15 mins followed by ATP acyl phosphate probe addition and measured after 10 mins by LC-MS/MS analysis relative to control; details: time 25.0 min
eIF-2-alpha kinase GCN2, sequence (Q9P2K8 whole entry): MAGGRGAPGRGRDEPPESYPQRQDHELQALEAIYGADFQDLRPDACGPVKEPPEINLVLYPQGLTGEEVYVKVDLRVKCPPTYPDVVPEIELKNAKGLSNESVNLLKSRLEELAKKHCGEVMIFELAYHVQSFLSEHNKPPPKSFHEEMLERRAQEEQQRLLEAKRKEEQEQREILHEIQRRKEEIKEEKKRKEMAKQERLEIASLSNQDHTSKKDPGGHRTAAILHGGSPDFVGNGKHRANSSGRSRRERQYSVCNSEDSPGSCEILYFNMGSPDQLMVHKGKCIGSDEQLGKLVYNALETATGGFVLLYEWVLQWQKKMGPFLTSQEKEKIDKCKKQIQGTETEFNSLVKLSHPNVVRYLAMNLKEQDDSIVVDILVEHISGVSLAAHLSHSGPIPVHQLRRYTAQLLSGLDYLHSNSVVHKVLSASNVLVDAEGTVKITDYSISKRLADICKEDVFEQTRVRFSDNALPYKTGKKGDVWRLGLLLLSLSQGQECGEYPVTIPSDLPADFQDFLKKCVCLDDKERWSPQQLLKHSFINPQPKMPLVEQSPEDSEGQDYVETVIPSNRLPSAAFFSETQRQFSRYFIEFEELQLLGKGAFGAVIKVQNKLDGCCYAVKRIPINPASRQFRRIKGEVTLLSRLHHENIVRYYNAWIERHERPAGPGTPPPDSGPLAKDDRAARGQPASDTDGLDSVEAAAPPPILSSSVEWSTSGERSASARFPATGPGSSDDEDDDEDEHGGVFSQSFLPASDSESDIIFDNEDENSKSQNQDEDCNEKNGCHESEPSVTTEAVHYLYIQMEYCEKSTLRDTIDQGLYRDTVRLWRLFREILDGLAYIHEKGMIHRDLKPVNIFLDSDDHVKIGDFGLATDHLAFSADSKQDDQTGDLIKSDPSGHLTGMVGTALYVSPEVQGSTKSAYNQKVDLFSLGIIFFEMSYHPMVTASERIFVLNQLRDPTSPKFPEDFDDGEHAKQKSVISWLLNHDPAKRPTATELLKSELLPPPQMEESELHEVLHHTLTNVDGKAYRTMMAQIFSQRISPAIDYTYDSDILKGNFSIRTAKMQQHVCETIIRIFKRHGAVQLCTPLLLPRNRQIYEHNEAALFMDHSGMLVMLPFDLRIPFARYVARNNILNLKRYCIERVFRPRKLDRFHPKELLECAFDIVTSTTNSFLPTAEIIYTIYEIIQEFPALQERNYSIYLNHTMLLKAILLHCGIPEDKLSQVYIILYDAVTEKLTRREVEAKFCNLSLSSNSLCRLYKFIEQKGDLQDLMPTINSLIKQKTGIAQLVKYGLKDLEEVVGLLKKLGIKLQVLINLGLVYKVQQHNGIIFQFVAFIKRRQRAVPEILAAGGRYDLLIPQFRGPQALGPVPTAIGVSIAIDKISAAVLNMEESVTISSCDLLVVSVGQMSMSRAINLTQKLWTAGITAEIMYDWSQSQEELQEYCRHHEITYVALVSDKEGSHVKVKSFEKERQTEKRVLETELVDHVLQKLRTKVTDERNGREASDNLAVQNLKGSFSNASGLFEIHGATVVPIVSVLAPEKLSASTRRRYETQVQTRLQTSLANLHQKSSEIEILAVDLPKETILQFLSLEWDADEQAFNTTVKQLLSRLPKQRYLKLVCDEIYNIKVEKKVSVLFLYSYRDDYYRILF

[5] = Inhibition of PCTAIRE2/PCTAIRE3 in human HeLa cells lysate pre incubated for 15 mins followed by ADP acyl phosphate probe addition and measured after 10 mins by LC-MS/MS analysis
[6] = molecular target: T2, Dual specificity mitogen-activated protein kinase kinase; MEK1/2 (Homo sapiens, UniProt P36507+Q02750); experiment: Inhibition of MAP2K1/MAP2K2 in human HeLa cells lysate pre incubated for 15 mins followed by ATP acyl phosphate probe addition and measured after 10 mins by LC-MS/MS analysis
[7] = molecular target: Glycogen synthase kinase-3 beta (Homo sapiens, UniProt P49841); experiment: Inhibition of GSK3B isoform 2 in human HeLa cells lysate at 2 uM pre incubated for 15 mins followed by ADP acyl phosphate probe addition and measured after 10 mins by LC-MS/MS analysis relative to control; details: time 25.0 min
Glycogen synthase kinase-3 beta, sequence (P49841 whole entry, looked up, canonical isoform): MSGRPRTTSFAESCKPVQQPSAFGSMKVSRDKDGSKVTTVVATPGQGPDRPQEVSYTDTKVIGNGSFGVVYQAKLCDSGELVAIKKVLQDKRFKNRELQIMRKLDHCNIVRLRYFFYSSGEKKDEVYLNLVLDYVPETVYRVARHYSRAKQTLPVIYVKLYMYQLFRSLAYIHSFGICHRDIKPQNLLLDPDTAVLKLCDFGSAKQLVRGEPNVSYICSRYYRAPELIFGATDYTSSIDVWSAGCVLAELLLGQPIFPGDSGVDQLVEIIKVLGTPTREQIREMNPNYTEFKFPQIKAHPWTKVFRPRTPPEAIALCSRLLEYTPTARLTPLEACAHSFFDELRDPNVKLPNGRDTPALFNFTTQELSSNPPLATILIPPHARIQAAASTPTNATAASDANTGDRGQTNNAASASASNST

[8] = molecular target: PKC alpha and beta-2 (Homo sapiens, UniProt P17252+P05771); experiment: Inhibition of PKCalpha/beta in human HeLa cells lysate at 50 uM pre incubated for 15 mins followed by ATP acyl phosphate probe addition and measured after 10 mins by LC-MS/MS analysis relative to control; details: time 25.0 min
[9] = molecular target: Cyclin-dependent kinase 8/19 (Homo sapiens, UniProt P49336+Q9BWU1); experiment: Inhibition of CDK8/CDK11 in human HeLa cells lysate at 2 uM pre incubated for 15 mins followed by ATP acyl phosphate probe addition and measured after 10 mins by LC-MS/MS analysis relative to control; details: time 25.0 min
In short: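 KiNativ profiling in HeLa lysate (5 mg/mL total protein). Lysate incubated 15 min with inhibitor at 50, 10, 2, 0.8 or 0 μM. ATP or ADP acylphosphate probe then added (5 μM final) and reacted 10 min. Reaction stopped with urea and analysed by targeted MS, using up to four fragment ions per kinase peptide-probe conjugate. % inhibition taken against untreated lysate. Run in duplicate.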

[10] = molecular target: T2, Dual specificity mitogen-activated protein kinase kinase; MEK1/2; experiment: Inhibition of MAP2K1/MAP2K2 in human HeLa cells lysate at 2 uM pre incubated for 15 mins followed by ATP acyl phosphate probe addition and measured after 10 mins by LC-MS/MS analysis relative to control; details: time 25.0 min
[11] = Inhibition of Wnk1/2/4 in human HeLa cells lysate pre incubated for 15 mins followed by ATP acyl phosphate probe addition and measured after 10 mins by LC-MS/MS analysis
[12] = molecular target: MAP/microtubule affinity-regulating kinase 3 (Homo sapiens, UniProt P27448); experiment: Inhibition of MARK3 in human HeLa cells lysate at 50 uM pre incubated for 15 mins followed by ATP acyl phosphate probe addition and measured after 10 mins by LC-MS/MS analysis relative to control; details: time 25.0 min
[13] = molecular target: Serine/threonine-protein kinase 10 (Homo sapiens, UniProt O94804); experiment: Inhibition of LOK in human HeLa cells lysate pre incubated for 15 mins followed by ATP acyl phosphate probe addition and measured after 10 mins by LC-MS/MS analysis
Serine/threonine-protein kinase 10, sequence (O94804 whole entry): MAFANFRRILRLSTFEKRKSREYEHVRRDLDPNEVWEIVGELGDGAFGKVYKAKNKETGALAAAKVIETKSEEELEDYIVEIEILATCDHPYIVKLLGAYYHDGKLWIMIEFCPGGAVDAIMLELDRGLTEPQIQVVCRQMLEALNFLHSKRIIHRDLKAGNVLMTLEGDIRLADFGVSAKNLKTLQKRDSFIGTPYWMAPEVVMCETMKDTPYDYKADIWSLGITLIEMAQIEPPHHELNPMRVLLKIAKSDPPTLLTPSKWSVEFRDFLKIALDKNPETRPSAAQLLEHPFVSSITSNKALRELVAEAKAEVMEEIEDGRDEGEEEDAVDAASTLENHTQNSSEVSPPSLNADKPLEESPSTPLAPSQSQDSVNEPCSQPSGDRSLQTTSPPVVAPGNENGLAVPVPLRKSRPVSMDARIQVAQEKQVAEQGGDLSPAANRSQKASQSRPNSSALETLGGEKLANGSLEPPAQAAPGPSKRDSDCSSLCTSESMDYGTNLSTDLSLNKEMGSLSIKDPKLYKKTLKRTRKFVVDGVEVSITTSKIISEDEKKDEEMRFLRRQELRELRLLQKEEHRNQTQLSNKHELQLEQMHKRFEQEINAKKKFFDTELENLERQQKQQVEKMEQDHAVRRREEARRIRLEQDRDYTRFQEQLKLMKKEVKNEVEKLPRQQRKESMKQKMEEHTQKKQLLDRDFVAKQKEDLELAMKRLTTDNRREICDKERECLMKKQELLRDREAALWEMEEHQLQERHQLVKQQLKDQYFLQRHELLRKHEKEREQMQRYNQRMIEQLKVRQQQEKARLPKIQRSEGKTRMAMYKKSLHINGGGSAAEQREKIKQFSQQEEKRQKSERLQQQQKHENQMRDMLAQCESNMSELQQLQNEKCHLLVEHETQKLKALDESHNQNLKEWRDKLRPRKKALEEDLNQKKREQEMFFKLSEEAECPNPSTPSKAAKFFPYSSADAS

[14] = molecular target: Mitogen-activated protein kinase 3 (Homo sapiens, UniProt P27361); experiment: Inhibition of ERK1 in human HeLa cells lysate at 2 uM pre incubated for 15 mins followed by ADP acyl phosphate probe addition and measured after 10 mins by LC-MS/MS analysis relative to control; details: time 25.0 min
Mitogen-activated protein kinase 3, sequence (P27361 whole entry): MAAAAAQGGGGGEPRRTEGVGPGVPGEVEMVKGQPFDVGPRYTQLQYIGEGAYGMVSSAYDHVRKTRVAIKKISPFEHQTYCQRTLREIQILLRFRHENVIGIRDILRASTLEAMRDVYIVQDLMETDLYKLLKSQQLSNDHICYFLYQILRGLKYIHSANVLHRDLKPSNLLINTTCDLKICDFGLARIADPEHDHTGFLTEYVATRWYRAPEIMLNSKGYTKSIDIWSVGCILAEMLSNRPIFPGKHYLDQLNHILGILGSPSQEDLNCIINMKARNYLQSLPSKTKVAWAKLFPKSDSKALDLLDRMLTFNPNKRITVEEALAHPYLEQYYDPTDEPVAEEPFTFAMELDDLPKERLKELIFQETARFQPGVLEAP

[15] = molecular target: T3, Serine/threonine-protein kinase tousled-like 1 (Homo sapiens) (UniProt Q9UKI8); experiment: Inhibition of TLK1 in human HeLa cells lysate at 10 uM pre incubated for 15 mins followed by ADP acyl phosphate probe addition and measured after 10 mins by LC-MS/MS analysis relative to control; details: time 25.0 min
T3 sequence (whole entry): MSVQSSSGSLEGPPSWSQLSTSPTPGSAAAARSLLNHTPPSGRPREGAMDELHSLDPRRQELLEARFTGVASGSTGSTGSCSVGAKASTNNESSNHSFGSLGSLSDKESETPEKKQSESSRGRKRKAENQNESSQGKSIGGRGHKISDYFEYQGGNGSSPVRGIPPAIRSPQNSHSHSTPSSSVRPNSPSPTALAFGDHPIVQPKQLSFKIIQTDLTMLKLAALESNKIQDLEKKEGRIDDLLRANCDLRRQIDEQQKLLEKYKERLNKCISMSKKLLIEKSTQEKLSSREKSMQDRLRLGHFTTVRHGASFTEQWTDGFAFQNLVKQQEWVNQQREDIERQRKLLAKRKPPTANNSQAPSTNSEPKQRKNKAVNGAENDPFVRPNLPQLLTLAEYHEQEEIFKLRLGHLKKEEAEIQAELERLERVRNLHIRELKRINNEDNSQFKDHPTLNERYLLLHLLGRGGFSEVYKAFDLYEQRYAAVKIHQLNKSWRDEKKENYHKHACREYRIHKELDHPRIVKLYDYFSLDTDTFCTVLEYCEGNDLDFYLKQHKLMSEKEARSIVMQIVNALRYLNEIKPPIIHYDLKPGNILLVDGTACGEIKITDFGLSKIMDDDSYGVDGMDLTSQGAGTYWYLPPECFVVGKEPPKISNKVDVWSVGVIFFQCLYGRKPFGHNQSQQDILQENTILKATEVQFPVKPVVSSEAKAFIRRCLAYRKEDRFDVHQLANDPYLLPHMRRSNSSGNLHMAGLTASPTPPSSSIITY

With CCOc1cc(N2CCC(O)CC2)ccc1Nc1ncc2c(n1)N(C)c1ccccc1C(=O)N2C the inhibition [1] was -2.6%, the inhibition [2] was 12.7% and the IC50 [3] was over 50 µM. The inhibition [4] was 0.2%, the IC50 [5] was over 50 µM and the IC50 [6] was over 50 µM. It also gave an inhibition [7] of 18.5%, an inhibition [8] of 14.4% and an inhibition [9] of -7.5%. For the same compound, the inhibition [10] was 0.6%, the IC50 [11] was over 50 µM and the inhibition [12] was 6.2%. It also gave an IC50 [13] of over 50 µM, an inhibition [14] of 16.2% and an inhibition [15] of 4.5%.
